Experimental data published in ChEMBL document CHEMBL5058577, “EUbOPEN Chemogenomics Library 2 (Multiplex)” (2022).

System: U2OS
Experiment: Multiplex assay against U2OS
Assay type: toxicity, cell-based
Conditions: human
Procedure, shortened: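 Cells stained live at seeding with Hoechst33342, BioTracker Green Microtubule Cytoskeleton Dye, MitoTracker Red and Annexin V Alexa Fluor 680 were imaged on a CQ1 microscope at 37°C and 5% CO2 after compound addition. Their classification by CellPathfinder machine-learning gating ran from Hoechst high-intensity objects versus normal cells, to healthy, pyknosed or fragmented nuclei among normal cells, to mitotic or apoptotic among pyknosed cells. Tubulin, mitochondrial-mass and membrane-permeability phenotypes are per cents of healthy-nucleus cells.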

[1] = 12 h, 1 µM, compound concentration 1 uM, replicate 1
[2] = 12 h, 1 µM, compound concentration 1 uM, replicate 2
[3] = 12 h, 10 µM, compound concentration 10 uM, replicate 1
[4] = 12 h, 10 µM, compound concentration 10 uM, replicate 2
[5] = 24 h, 1 µM, compound concentration 1 uM, replicate 1
[6] = 24 h, 1 µM, compound concentration 1 uM, replicate 2
[7] = 24 h, 10 µM, compound concentration 10 uM, replicate 1
[8] = 24 h, 10 µM, compound concentration 10 uM, replicate 2
[9] = 48 h, 1 µM, compound concentration 1 uM, replicate 1
[10] = 48 h, 1 µM, compound concentration 1 uM, replicate 2
[11] = 48 h, 10 µM, compound concentration 10 uM, replicate 1
[12] = 48 h, 10 µM, compound concentration 10 uM, replicate 2

SMILES: O=C1[C@H](Cc2ccc(O)cc2)N2C(=O)CCN(C(=O)NCc3ccccc3)[C@H]2CN1Cc1cccc2ccccc12
- Population Apoptotic (%) [1]: 91%
- Population Fragmented Nuclei (%) [1]: 13%
- Population Healthy Nuclei (%) [1]: 74%
- Population Hoechst High Intensity Objects (%) [1]: 4%
- Population Membrane Permeable-Phenotype (%) [1]: 4%
- Population Mitochondria Different-Phenotype (%) [1]: 1%
- Population Mitotic Cells (%) [1]: 8%
- Population Normal (%) [1]: 96%
- Population Pyknosed Nuclei (%) [1]: 12%
- Population Tubulin-Different-Phenotype (%) [1]: 1%
- Total Cell Count [1]: 200
- Population Apoptotic (%) [2]: 84%
- Population Fragmented Nuclei (%) [2]: 21%
- Population Healthy Nuclei (%) [2]: 66%
- Population Hoechst High Intensity Objects (%) [2]: 0%
- Population Membrane Permeable-Phenotype (%) [2]: 5%
- Population Mitochondria Different-Phenotype (%) [2]: 8%
- Population Mitotic Cells (%) [2]: 15%
- Population Normal (%) [2]: 99%
- Population Pyknosed Nuclei (%) [2]: 11%
- Population Tubulin-Different-Phenotype (%) [2]: 4%
- Total Cell Count [2]: 113
- Population Apoptotic (%) [3]: 60%
- Population Fragmented Nuclei (%) [3]: 32%
- Population Healthy Nuclei (%) [3]: 50%
- Population Hoechst High Intensity Objects (%) [3]: 3%
- Population Membrane Permeable-Phenotype (%) [3]: 55%
- Population Mitochondria Different-Phenotype (%) [3]: 35%
- Population Mitotic Cells (%) [3]: 40%
- Population Normal (%) [3]: 96%
- Population Pyknosed Nuclei (%) [3]: 17%
- Population Tubulin-Different-Phenotype (%) [3]: 55%
- Total Cell Count [3]: 207
- Population Apoptotic (%) [4]: 72%
- Population Fragmented Nuclei (%) [4]: 19%
- Population Healthy Nuclei (%) [4]: 67%
- Population Hoechst High Intensity Objects (%) [4]: 6%
- Population Membrane Permeable-Phenotype (%) [4]: 38%
- Population Mitochondria Different-Phenotype (%) [4]: 47%
- Population Mitotic Cells (%) [4]: 27%
- Population Normal (%) [4]: 93%
- Population Pyknosed Nuclei (%) [4]: 13%
- Population Tubulin-Different-Phenotype (%) [4]: 43%
- Total Cell Count [4]: 88
- Population Apoptotic (%) [5]: 80%
- Population Fragmented Nuclei (%) [5]: 13%
- Population Healthy Nuclei (%) [5]: 73%
- Population Hoechst High Intensity Objects (%) [5]: 2%
- Population Membrane Permeable-Phenotype (%) [5]: 4%
- Population Mitochondria Different-Phenotype (%) [5]: 1%
- Population Mitotic Cells (%) [5]: 19%
- Population Normal (%) [5]: 97%
- Population Pyknosed Nuclei (%) [5]: 13%
- Population Tubulin-Different-Phenotype (%) [5]: 2%
- Total Cell Count [5]: 242
- Population Apoptotic (%) [6]: 88%
- Population Fragmented Nuclei (%) [6]: 14%
- Population Healthy Nuclei (%) [6]: 71%
- Population Hoechst High Intensity Objects (%) [6]: 1%
- Population Membrane Permeable-Phenotype (%) [6]: 7%
- Population Mitochondria Different-Phenotype (%) [6]: 5%
- Population Mitotic Cells (%) [6]: 11%
- Population Normal (%) [6]: 98%
- Population Pyknosed Nuclei (%) [6]: 14%
- Population Tubulin-Different-Phenotype (%) [6]: 4%
- Total Cell Count [6]: 127
- Population Apoptotic (%) [7]: 65%
- Population Fragmented Nuclei (%) [7]: 34%
- Population Healthy Nuclei (%) [7]: 42%
- Population Hoechst High Intensity Objects (%) [7]: 3%
- Population Membrane Permeable-Phenotype (%) [7]: 25%
- Population Mitochondria Different-Phenotype (%) [7]: 23%
- Population Mitotic Cells (%) [7]: 34%
- Population Normal (%) [7]: 96%
- Population Pyknosed Nuclei (%) [7]: 22%
- Population Tubulin-Different-Phenotype (%) [7]: 25%
- Total Cell Count [7]: 214
- Population Apoptotic (%) [8]: 85%
- Population Fragmented Nuclei (%) [8]: 29%
- Population Healthy Nuclei (%) [8]: 54%
- Population Hoechst High Intensity Objects (%) [8]: 5%
- Population Membrane Permeable-Phenotype (%) [8]: 36%
- Population Mitochondria Different-Phenotype (%) [8]: 38%
- Population Mitotic Cells (%) [8]: 14%
- Population Normal (%) [8]: 94%
- Population Pyknosed Nuclei (%) [8]: 16%
- Population Tubulin-Different-Phenotype (%) [8]: 42%
- Total Cell Count [8]: 91
- Population Apoptotic (%) [9]: 81%
- Population Fragmented Nuclei (%) [9]: 15%
- Population Healthy Nuclei (%) [9]: 73%
- Population Hoechst High Intensity Objects (%) [9]: 3%
- Population Membrane Permeable-Phenotype (%) [9]: 2%
- Population Mitochondria Different-Phenotype (%) [9]: 2%
- Population Mitotic Cells (%) [9]: 18%
- Population Normal (%) [9]: 96%
- Population Pyknosed Nuclei (%) [9]: 11%
- Population Tubulin-Different-Phenotype (%) [9]: 3%
- Total Cell Count [9]: 326
- Population Apoptotic (%) [10]: 95%
- Population Fragmented Nuclei (%) [10]: 16%
- Population Healthy Nuclei (%) [10]: 67%
- Population Hoechst High Intensity Objects (%) [10]: 5%
- Population Membrane Permeable-Phenotype (%) [10]: 3%
- Population Mitochondria Different-Phenotype (%) [10]: 0%
- Population Mitotic Cells (%) [10]: 4%
- Population Normal (%) [10]: 94%
- Population Pyknosed Nuclei (%) [10]: 15%
- Population Tubulin-Different-Phenotype (%) [10]: 5%
- Total Cell Count [10]: 168
- Population Apoptotic (%) [11]: 82%
- Population Fragmented Nuclei (%) [11]: 37%
- Population Healthy Nuclei (%) [11]: 43%
- Population Hoechst High Intensity Objects (%) [11]: 5%
- Population Membrane Permeable-Phenotype (%) [11]: 28%
- Population Mitochondria Different-Phenotype (%) [11]: 16%
- Population Mitotic Cells (%) [11]: 17%
- Population Normal (%) [11]: 94%
- Population Pyknosed Nuclei (%) [11]: 19%
- Population Tubulin-Different-Phenotype (%) [11]: 19%
- Total Cell Count [11]: 252
- Population Apoptotic (%) [12]: 81%
- Population Fragmented Nuclei (%) [12]: 33%
- Population Healthy Nuclei (%) [12]: 46%
- Population Hoechst High Intensity Objects (%) [12]: 4%
- Population Membrane Permeable-Phenotype (%) [12]: 22%
- Population Mitochondria Different-Phenotype (%) [12]: 20%
- Population Mitotic Cells (%) [12]: 18%
- Population Normal (%) [12]: 95%
- Population Pyknosed Nuclei (%) [12]: 20%
- Population Tubulin-Different-Phenotype (%) [12]: 18%
- Total Cell Count [12]: 111
